Compound activity deposited in PubChem BioAssay by several laboratories.
Sampled rows, rich in hits. Any-hit rate of the full collection: about 12%.
Lmaj promast = reduces viability of Leishmania major promastigotes | AID 1063 | inhibition, % at 10 µM | resazurin fluorescence viability | hit rate 9% among 200,000;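 also: promastigotes grown with compound for 44 hours at 28 °C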
Wee1 stabilizer = human Wee1 degradation inhibition, primary screen. P30291. HeLa Luc-Wee1K328M stability, luciferase luminescence; 100% = proteasome inhibitor MG132 effect. reporter increase, % at 5 µM. hit rate 1.2% among 220,000;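 active = activation above the mean of all tested compounds plus 3 SD, set per screening run, cut at about 8.8% in these data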;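 also: cells exposed to compound for 20 h before luminescence read; 0% = DMSO alone and 100% = MG132 at 30 µM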
Target sequence (P30291 whole entry K328M): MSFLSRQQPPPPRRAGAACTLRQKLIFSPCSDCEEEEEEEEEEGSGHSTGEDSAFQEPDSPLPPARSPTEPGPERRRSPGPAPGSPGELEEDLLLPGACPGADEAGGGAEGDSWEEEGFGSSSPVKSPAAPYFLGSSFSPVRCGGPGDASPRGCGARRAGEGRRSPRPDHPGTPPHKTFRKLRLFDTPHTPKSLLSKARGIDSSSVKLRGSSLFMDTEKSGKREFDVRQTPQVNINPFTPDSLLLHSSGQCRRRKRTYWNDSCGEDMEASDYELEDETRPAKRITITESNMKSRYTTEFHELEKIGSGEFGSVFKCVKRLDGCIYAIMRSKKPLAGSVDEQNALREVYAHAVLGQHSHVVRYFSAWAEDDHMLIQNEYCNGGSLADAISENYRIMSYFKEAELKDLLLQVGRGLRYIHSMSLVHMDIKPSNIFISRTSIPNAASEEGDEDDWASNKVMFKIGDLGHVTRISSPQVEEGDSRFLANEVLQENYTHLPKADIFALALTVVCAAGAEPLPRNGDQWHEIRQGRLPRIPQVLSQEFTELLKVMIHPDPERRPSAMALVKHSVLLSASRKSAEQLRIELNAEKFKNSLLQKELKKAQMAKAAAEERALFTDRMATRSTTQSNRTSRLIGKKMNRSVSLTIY
Rad51 HR inh = Rad51 (human) homologous recombination inhibition; hit rate 0.085% among 200,000; hRad51 DNA strand exchange, fluorescence dequenching; inhibition, % at 10 µM; AID 1385; Q06609;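 active = inhibition above 40% at the single screening dose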;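 also: 0% = DMSO control wells and 100% = blanks with heterologous ssDNA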
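Material: hRad51 filaments on single-stranded DNA; Reagent: Donor/quencher-labelled 47-bp dsDNA substrate; Compound: 10 µM final, single point; Schedule: 37 °C 15-min filament assembly, 30-min compound preincubation, 15-min exchange; Technique: FRET fluorescence, excitation 485 nm, emission 520 nm; Benchmarks: control wells and blank wells on each plate.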
PKD1 kinase inh = blocks activity of human protein kinase D1; Q15139; PKD1 kinase fluorescence polarization assay; inhibition, % (no concentration beside the values); hit rate 0.056% among 200,000
Arbovirus anti = antivirals against arbovirus infection; hit rate 0.37% among 200,000; arbovirus infection cell-based antiviral screen; inhibition, % at 10 µM; AID 1251; in the data active = inhibition above about 30%
CHOP inh = CHOP inhibition in unfolded protein response | CHO-K1 CHOP-promoter luciferase, tunicamycin-induced, 15-18 h | inhibition, % at 10 µM | hit rate 3.8% among 220,000;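 active = compounds that reduced the stress-induced luciferase reporter signal by more than about 70% of percent inhibition, limit read from the data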;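 also: 0% = tunicamycin plus vehicle and 100% = wells without tunicamycin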
* marks the source's active call; other numbers are inactive results; x = no result shown. Rule as the data show it, unless noted: active = inhibition above about 50%; inactive = the rest.

SMILES	Lmaj promast	Wee1 stabilizer	Rad51 HR inh	PKD1 kinase inh	Arbovirus anti	CHOP inh
CC(C)=CCC(C)(C)/C=N/NC(N)=O	x	4	-2	x	x	-5
Cc1cccc(N2CCN(C(=O)c3ccc4ncsc4c3)CC2)c1C	61*	3	x	-3	-12	57
O=C(Cc1ccc(Cl)cc1)NNS(=O)(=O)c1ccc([N+](=O)[O-])cc1	68*	-3	1	3	13	12
CCn1c(=O)cc(C(=O)OC)sc1=Nc1ccc(F)c(F)c1	86*	-2	1	-3	-10	96*
COc1c(C)cc(C(=O)C2CCCN(Cc3cccc4nccnc34)C2)cc1C (configuration not stated)	99*	-1	x	7	18	15
Cc1cc(CN(C)C)c(O)c(C2(C)CCCCC2)c1	3	1	1	-6	12	51
COc1cccc(CN2CCN(Cc3ccc(O)cc3)CC2CCO)c1 (configuration not stated)	69*	-3	9	-3	-10	-20
Cc1ccc([N+](=O)[O-])cc1N/C=C1\CCCCC1=O	5	2	-1	2	-2	17
COc1n[nH]c(C(=O)NCc2ccccc2)c1[N+](=O)[O-]	-4	-1	3	-1	25	6
CN(Cc1ccccc1NC(=O)c1ccc(S(=O)(=O)N(C)C)cc1)C1CCCCC1	44	5	22	-1	47*	1
O=C(c1ccccc1)N1N=C(c2ccccc2)CC1c1ccccc1[N+](=O)[O-] (configuration not stated)	-4	0	4	-4	-8	48
CCc1ccc(N(C2C=CS(=O)(=O)C2)S(=O)(=O)c2ccccc2)cc1 (configuration not stated)	59*	-3	6	-7	1	7
COC(=O)C1CSC(C(=O)OC)N1C(=O)CN1CCN(c2ccccc2)CC1 (configuration not stated)	-9	3	1	2	6	1
COc1cccc(C(=O)N2CCN(Cc3ccccc3C(F)(F)F)CC2)c1	2	0	14	-9	-1	71*
c1ccc(-c2nc(N3CCCCC3)nc3ccccc23)cc1	3	-1	1	-2	-3	17
Cn1c(SCC(=O)NNC(=O)Cc2ccccc2)nnc1-c1ccc(Cl)cc1	-5	-2	-3	3	13	0
Cc1ccc(S(=O)(=O)[N-]c2nc3ccccc3nc2-n2cc[n+](Cc3ccccc3)c2)cc1	x	3	14	x	x	0
COc1ccc(CCC(=O)Nc2cc(S(C)(=O)=O)ccc2Cl)cc1	2	0	21	-7	2	8
O=c1c2cc(Cl)ccc2[nH]c(=S)n1Cc1ccco1	0	-2	2	-9	11	58
COCCCNC(=O)c1c(N)n(-c2ccc(S(N)(=O)=O)cc2)c2nc3ccccc3nc12	-3	3	x	10	9	7
O=C(Nc1ccc(OC(F)(F)F)cc1)c1[nH]ncc1[N+](=O)[O-]	-1	-1	18	0	30*	-5
CCC(CO)NS(=O)(=O)c1cc(-c2nn(C)c(=O)c3ccccc23)ccc1C (configuration not stated)	1	0	9	-3	-21	1
O=C1C(Cl)=C(NCCCN2CCOCC2)C(=O)N1CCc1ccccc1	97*	1	x	-4	4	40
CC(C)(C)C(=O)N1CCC(O)(CS(=O)(=O)Cc2ccccc2)CC1	-10	1	17	0	2	9
Cc1ccc(C(Sc2ccccc2)C(Cn2cncn2)C(=O)c2ccccc2)cc1 (configuration not stated)	15	0	-4	1	-24	93*
SMILES	Lmaj promast	Wee1 stabilizer	Rad51 HR inh	PKD1 kinase inh	Arbovirus anti	CHOP inh
CC(O)CNc1nc2ccccc2n1CC(=O)N1CCN(Cc2ccccc2)CC1 (configuration not stated)	-8	0	2	1	15	0
COc1ccc(-n2c(C)cc(C(=O)CN3C(=O)c4ccccc4C3=O)c2C)cc1	-7	1	1	1	-8	28
CCc1ccccc1NC(=S)N(Cc1cccnc1)Cc1ccco1	99*	7	x	-1	3	25
COc1ccc(-c2cn[nH]c2C)cc1OC	-1	-3	12	-2	2	26
C/C(=N\Nc1nc(C)c(C)s1)c1ccc([N+](=O)[O-])cc1	-5	4	26	0	-22	-3
COc1ccc(/C=C/C(=O)NC(=S)Nc2ccccc2C(=O)NC2CCCCC2)cc1	91*	1	-6	6	18	90*
COc1cc(CN2CCN(Cc3ccc(SC)cc3)CC2)cc(OC)c1O	88*	-2	-6	1	0	18
CCC(=O)OCCNc1cc(Sc2nc3ccccc3[nH]2)c2nonc2c1[N+](=O)[O-]	38	0	6	-5	-48	109*
CCOC(=O)N1CCC(NC2CCCCCCC2)CC1	94*	-1	3	-6	-13	-2
Oc1ccccc1-c1cc(-c2cccc(F)c2)n[nH]1	13	4	10	-8	-10	70
COc1cccc(N2CCN(c3c(C#N)c(C(F)(F)F)nn3C)CC2)c1	80*	3	5	0	4	29
COc1ccc(Cl)cc1NC(=O)c1c(-c2ccccc2)noc1C	-2	0	-6	-10	-2	62
COC(=O)C1=C(O)C(C(=O)OC)C(c2ccc(C)cc2)C(C#N)(C#N)C1c1ccc(C)cc1 (configuration not stated)	61*	0	4	-2	-2	42
CC(NC(=S)Nc1ccc(S(=O)(=O)N2CCOCC2)cc1)C1CC2CCC1C2 (configuration not stated)	63*	1	15	2	-25	58
Cc1ccc(NC(=O)CSc2nc3ccccc3c(=O)n2CCCC(=O)N2CCCC2)cc1	28	4	-6	-12	-23	0
CCc1cc2c(SCc3nc4sc(C(C)=O)c(C)c4c(=O)[nH]3)ncnc2s1	x	0	x	x	x	22
O=C(CSc1nnc(CNc2ccccc2)o1)N1CCCc2ccccc21	29	-3	x	11	7	-3
COc1cc2[nH]c(=S)n(NC(=O)c3ccccc3)c(=O)c2cc1OC	-4	-1	3	-1	9	-20
CC(=O)NC1C(=O)N=C(SCC(=O)Nc2ccc(C(F)(F)F)cc2Cl)NC1=O (configuration not stated)	-5	-2	-5	2	-2	1
CCNc1nc(NCC)n2c(SC(C(=O)Nc3cc(Cl)cc(Cl)c3)c3ccccc3)nnc2n1 (configuration not stated)	5	0	5	5	-40	90*
CCCCC(c1nnnn1CC1CCCO1)N1CCN(c2cccc(C)c2C)CC1 (configuration not stated)	56*	-1	20	3	-2	1
Cc1cc(C)nc(Nc2ccc(N3CCOCC3)cc2)n1	-4	-1	-1	-22	-6	17
O=C1CCCC2=C1C(c1ccc(O)c(O)c1)c1c(ccc3ncccc13)N2 (configuration not stated)	-11	-3	11	4	1	-5
